Published values pooled from the literature.
Lines come from different studies, so protocols differ.
Target: Fibroblast growth factor receptor 4 (FGFR4, Homo sapiens, UniProt P22455)

SMILES | assay | conditions | remaining binding [%]
CS(=O)(=O)NCC[C@H](NC(=O)c1cncc2c1cnn2-c1ccc(F)cc1)c1ccnc(S(C)(=O)=O)c1 | cell-free assay, competition with immobilised ligand | 1 µM | 100
Cc1cnc(Nc2ccc(C(=O)N3CCC(N4CCCC4)CC3)cc2)nc1-c1cc2ccccc2s1 | binding, competition with immobilised ligand | 1 µM | 76
CCN1CCN(Cc2ccc(C(=O)Nc3ccc(C)c(Oc4ccc5c(c4)CC(=O)N5)c3)cc2C(F)(F)F)CC1 | binding, competition with immobilised ligand | 1 µM | 100
C[C@@H](c1ccc(-n2cnc3c(N)ncnc32)cc1)N1CCc2nn(C)c(Cc3ccccc3)c2C1=O | binding, competition with immobilised ligand | 0.1 µM | 97
COc1ccnn2ncc(-c3ccnc(N(C)C)n3)c12 | binding | 1 µM | 100
O=C(NCC1CCOCC1)c1n[nH]cc1NC(=O)c1c(F)cccc1F | binding, competition with immobilised ligand | 1 µM | 100
COc1cnc(Nc2cccc(S(N)(=O)=O)c2)nc1N1CCN(c2ccccc2)C(=O)C1 | binding, competition with immobilised ligand | 1 µM | 100
CN([C@@H]1CCc2c(CC(=O)O)c3cc(S(C)(=O)=O)ccc3n2C1)S(=O)(=O)c1ccc(F)cc1 | cell-free assay, competition with immobilised ligand | 1 µM | 99
CN(C)c1nccc(-c2cnn3ncccc23)n1 | binding | 1 µM | 100
Cc1c(C(=O)O)cc(-c2ccc(C3CCNCC3)cc2)c2ccc(-c3ccc(C(F)(F)F)cc3)cc12 | cell-free assay, competition with immobilised ligand | 1 µM | 100
N[C@@H]1CCN(c2nccc(-c3cnn4ncccc34)n2)C1 | binding | 1 µM | 96
CN(c1ccnc(CNc2nc(Nc3ccc4c(c3)CC(=O)N4)ncc2C(F)(F)F)n1)S(C)(=O)=O | cell-free assay, competition with immobilised ligand | 1 µM | 83
CC1CCCN1c1nccc(-c2cnn3ncccc23)n1 (stereo not shown) | binding | 1 µM | 100
O=C(NCCCN1CCOCC1)c1ccc(Nc2ncc(Cl)c(-c3ccc(Cl)s3)n2)cc1 | binding, competition with immobilised ligand | 1 µM | 89
C[C@@H]1CN(c2cc(-c3nn(C)c4ccc(OC5(C)CC5)cc34)ncn2)C[C@H](C)O1 | cell-free assay, competition with immobilised ligand | 1 µM | 100
CNC(=O)[C@@H]1CC[C@@H](n2c(-c3ccc4cnccc4c3)nc3ccc(C(=O)NCc4cccc(C(N)=O)c4)cc32)C1 | binding, competition with immobilised ligand | 1 µM | 100
C[C@@H]1CCN(c2nccc(-c3cnn4ncccc34)n2)C1 | binding | 1 µM | 100
FC(F)(F)Oc1cccc(-c2cnc3ccc(-c4ccncc4)nn23)c1 | cell-free assay, competition with immobilised ligand | 5 µM | 98
Cc1cnn2ncc(-c3ccnc(N(C)C)n3)c2c1 | binding | 1 µM | 97
O=C(NCCCN1CCOCC1)c1ccc(Nc2nccc(-c3cc4ccccc4s3)n2)cc1 | binding, competition with immobilised ligand | 1 µM | 91
O=C(NS(=O)(=O)c1ccc(NCC2CCOCC2)c([N+](=O)[O-])c1)c1ccc(N2CCN(Cc3ccc(C(F)(F)F)cc3-c3ccc(Cl)cc3)CC2)cc1Oc1cnc2[nH]ccc2c1 | cell-free assay, competition with immobilised ligand | 1 µM | 96
CN(C)c1ncc(F)c(-c2cnn3ncccc23)n1 | binding | 1 µM | 100
